# In ChEMBL document CHEMBL1156136, “Hypoxia-activated prodrugs: substituent effects on the properties of nitro seco-1,2,9,9a-tetrahydrocyclopropa[c]benz[e]indol-4-one (nitroCBI) prodrugs of DNA minor groove alkylating agents” (J Med Chem, 2009):
# Tests used:
# SK-OV-3 [1] = assay: Cytotoxicity against human SKOV3 cells in oxic condition after 4 hrs by sulforhodamine B assay; assay type: functional, cell-based; details: SK-OV-3, 4 h
# In short: (§1)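 Log-phase monolayers exposed to drug for 4 h under aerobic (20% O2) or anoxic (<20 ppm O2) conditions, then sulforhodamine B staining 5 days later. IC50 interpolated as concentration lowering cell density to 50% of same-plate controls. HCR = IC50(oxic)/IC50(hypoxic), mean of intraexperiment ratios. A549 P450R line is a stable transfectant with 9-fold higher cytochrome c reduction rate than parent.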
# HT-29 [2] = assay: Hypoxic cytotoxicity ratio, IC50 for human HT-29 cells in oxic condition to IC50 for human HT-29 cells in hypoxic condition; assay type: functional; in short: as §1
# SK-OV-3 [3] = assay: Hypoxic cytotoxicity ratio, IC50 for human SKOV3 cells in oxic condition to IC50 for human SKOV3 cells in hypoxic condition; assay type: functional; in short: as §1
# HT-29 [4] = assay: Cytotoxicity against human HT-29 cells in oxic condition after 4 hrs by sulforhodamine B assay; assay type: functional, cell-based; details: HT-29, 4 h; in short: as §1
# HT-29 [5] = assay: Cytotoxicity against human HT-29 cells in hypoxic condition after 4 hrs by sulforhodamine B assay; assay type: functional, cell-based; details: HT-29, 4 h; in short: as §1
# SK-OV-3 [6] = assay: Cytotoxicity against human SKOV3 cells in hypoxic condition after 4 hrs by sulforhodamine B assay; assay type: functional, cell-based; details: SK-OV-3, 4 h; in short: as §1
Compound,IC50 (SK-OV-3 [1]),Ratio IC50 (HT-29 [2]),Ratio IC50 (SK-OV-3 [3]),IC50 (HT-29 [4]),IC50 (HT-29 [5]),IC50 (SK-OV-3 [6])
CN(C)CCOc1ccc2[nH]c(C(=O)N3CC(CCl)c4c3cc(N)c3ccc(S(C)(=O)=O)cc43)cc2c1 (centres undefined),18000 nM,1.9,1.5,29000 nM,16 nM,12 nM
COc1cc2cc(C(=O)N3CC(CCl)c4c3cc(N)c3cc(S(N)(=O)=O)ccc43)[nH]c2c(OC)c1OC (centres undefined),41000 nM,1.1,1.3,86000 nM,91 nM,33 nM
COC(=O)c1ccc2c3c(cc([N+](=O)[O-])c2c1)N(C(=O)c1cc2cc(OC)c(OC)c(OC)c2[nH]1)CC3CCl (centres undefined),1100 nM,3.2,4,1900 nM,0.81 nM,0.51 nM
CN(C)CCOc1ccc2[nH]c(C(=O)N3CC(CCl)c4c3cc([N+](=O)[O-])c3cc([N+](=O)[O-])ccc43)cc2c1 (centres undefined),1100 nM,9.6,9.3,890 nM,0.093 nM,0.12 nM
CN(C)CCOc1ccc2[nH]c(C(=O)N3CC(CCl)c4c3cc(N)c3cc(S(N)(=O)=O)ccc43)cc2c1 (centres undefined),23000 nM,1.8,1.4,35000 nM,23 nM,16 nM
COc1cc2cc(C(=O)N3CC(CCl)c4c3cc([N+](=O)[O-])c3ccccc43)[nH]c2c(OC)c1OC (centres undefined),4200 nM,2.5,2.8,3400 nM,1.6 nM,1.7 nM
COc1cc2cc(C(=O)N3CC(CCl)c4c3cc(N)c3ccccc43)[nH]c2c(OC)c1OC (centres undefined),1300 nM,0.76,1,860 nM,2.5 nM,1.7 nM
CN(C)CCOc1ccc2[nH]c(C(=O)N3CC(CCl)c4c3cc([N+](=O)[O-])c3cc(S(C)(=O)=O)ccc43)cc2c1 (centres undefined),1300 nM,4,11,970 nM,0.27 nM,0.12 nM
COc1cc2cc(C(=O)N3CC(CCl)c4c3cc([N+](=O)[O-])c3cc(C#N)ccc43)[nH]c2c(OC)c1OC (centres undefined),6400 nM,2.5,13,5300 nM,2400 nM,1000 nM
COc1cc2cc(C(=O)N3CC(CCl)c4c3cc([N+](=O)[O-])c3c(C(C)=O)cccc43)[nH]c2c(OC)c1OC (centres undefined),500 nM,2,3.4,680 nM,0.33 nM,0.14 nM
CC(=O)c1cccc2c3c(cc([N+](=O)[O-])c12)N(C(=O)c1cc2cc(OCCN(C)C)ccc2[nH]1)CC3CCl (centres undefined),640 nM,5.2,12,200 nM,35 nM,52 nM
COc1cc2cc(C(=O)N3CC(CCl)c4c3cc([N+](=O)[O-])c3cccc([N+](=O)[O-])c43)[nH]c2c(OC)c1OC (centres undefined),55000 nM,1.2,<1.1,34000 nM,33000 nM,> 50000 nM
CC(=O)c1ccc2c3c(cc(N)c2c1)N(C(=O)c1cc2cc(OCCN(C)C)ccc2[nH]1)CC3CCl (centres undefined),11000 nM,1.5,1.4,7600 nM,5.6 nM,8.2 nM
COc1cc2cc(C(=O)N3CC(CCl)c4c3cc([N+](=O)[O-])c3cc(S(N)(=O)=O)ccc43)[nH]c2c(OC)c1OC (centres undefined),37000 nM,3.6,10,43000 nM,12 nM,3.7 nM
CN(C)CCOc1ccc2[nH]c(C(=O)N3CC(CCl)c4c3cc(N)c3cc(S(C)(=O)=O)ccc43)cc2c1 (centres undefined),14000 nM,1.6,1.7,11000 nM,7.3 nM,8.2 nM
COc1cc2cc(C(=O)N3CC(CCl)c4c3cc(N)c3ccc(S(C)(=O)=O)cc43)[nH]c2c(OC)c1OC (centres undefined),19000 nM,1,1.4,25000 nM,28 nM,14 nM
COc1cc2cc(C(=O)N3CC(CCl)c4c3cc([N+](=O)[O-])c3ccc(S(N)(=O)=O)cc43)[nH]c2c(OC)c1OC (centres undefined),12000 nM,1.9,2.6,24000 nM,14 nM,4.9 nM
COc1cc2cc(C(=O)N3CC(CCl)c4c3cc([N+](=O)[O-])c3cc(C(N)=O)ccc43)[nH]c2c(OC)c1OC (centres undefined),5800 nM,2.8,6.1,7900 nM,3.6 nM,1.6 nM
COC(=O)c1ccc2c3c(cc(N)c2c1)N(C(=O)c1cc2cc(OCCN(C)C)ccc2[nH]1)CC3CCl (centres undefined),7700 nM,1.7,0.91,8600 nM,5.7 nM,8.3 nM
CN(C)CCOc1ccc2[nH]c(C(=O)N3CC(CCl)c4c3cc([N+](=O)[O-])c3c(C#N)cccc43)cc2c1 (centres undefined),170 nM,1.1,1.7,120 nM,0.1 nM,0.1 nM
CN(C)CCOc1ccc2[nH]c(C(=O)N3CC(CCl)c4c3cc(N)c3cc(C#N)ccc43)cc2c1 (centres undefined),13000 nM,2,1.1,17000 nM,8.6 nM,12 nM
COc1cc2cc(C(=O)N3CC(CCl)c4c3cc([N+](=O)[O-])c3cc(S(C)(=O)=O)ccc43)[nH]c2c(OC)c1OC (centres undefined),17000 nM,2,1.9,14000 nM,7.2 nM,9.3 nM
CN(C)CCOc1ccc2[nH]c(C(=O)N3CC(CCl)c4c3cc([N+](=O)[O-])c3c(C(N)=O)cccc43)cc2c1 (centres undefined),50000 nM,43,18,23000 nM,1.5 nM,3.2 nM
COc1cc2cc(C(=O)N3CC(CCl)c4c3cc([N+](=O)[O-])c3ccc(S(C)(=O)=O)cc43)[nH]c2c(OC)c1OC (centres undefined),11000 nM,2.5,4.2,14000 nM,7.2 nM,3.9 nM
COc1cc2cc(C(=O)N3CC(CCl)c4c3cc([N+](=O)[O-])c3cc(C(C)=O)ccc43)[nH]c2c(OC)c1OC (centres undefined),5100 nM,5.2,19,4100 nM,0.93 nM,0.44 nM
CN(C)CCOc1ccc2[nH]c(C(=O)N3CC(CCl)c4c3cc([N+](=O)[O-])c3c([N+](=O)[O-])cccc43)cc2c1 (centres undefined),4100 nM,2.2,2.9,2800 nM,1.3 nM,1.4 nM
CN(C)CCOc1ccc2[nH]c(C(=O)N3CC(CCl)c4c3cc(N)c3ccccc43)cc2c1 (centres undefined),6800 nM,1.3,0.97,5000 nM,3.5 nM,6.6 nM
COc1cc2cc(C(=O)N3CC(CCl)c4c3cc(N)c3cc(S(C)(=O)=O)ccc43)[nH]c2c(OC)c1OC (centres undefined),32000 nM,0.86,1.2,32000 nM,36 nM,25 nM
CN(C)CCOc1ccc2[nH]c(C(=O)N3CC(CCl)c4c3cc([N+](=O)[O-])c3ccc(C#N)cc43)cc2c1 (centres undefined),1200 nM,1.4,1.5,1400 nM,1200 nM,880 nM
